Results reported in ChEMBL document CHEMBL1149102, “De novo design, synthesis, and pharmacology of alpha-melanocyte stimulating hormone analogues derived from somatostatin by a hybrid approach” (J Med Chem, 2004).

Columns and labels:
Melanocortin receptor 3 [1] = target: T1, Melanocortin receptor 3 (Rattus norvegicus, UniProt P32244); experiment: Maximal agonist response at rat melanocortin 3 receptor (MC3R); type: functional
Outline: (§1)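 Cells stably expressing wild-type mouse (MC3R: rat) melanocortin receptor, transfected with 4 μg CRE/β-galactosidase reporter; 5000–15 000 cells plated, incubated overnight. At 48 h post-transfection, stimulated 6 h in DMEM with 0.1 mg/mL BSA and 0.1 mM IBMX; forskolin 10^-4 M reference.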

Melanocortin receptor 4 [2] = target: T2, Melanocortin receptor 4 (Mus musculus, UniProt P56450); experiment: Effective concentration for maximum agonist response towards mouse melanocortin 4 receptor (MC4R); No activity up to 10^-5 M; type: functional; outline: as §1
T2 sequence (P56450 whole entry): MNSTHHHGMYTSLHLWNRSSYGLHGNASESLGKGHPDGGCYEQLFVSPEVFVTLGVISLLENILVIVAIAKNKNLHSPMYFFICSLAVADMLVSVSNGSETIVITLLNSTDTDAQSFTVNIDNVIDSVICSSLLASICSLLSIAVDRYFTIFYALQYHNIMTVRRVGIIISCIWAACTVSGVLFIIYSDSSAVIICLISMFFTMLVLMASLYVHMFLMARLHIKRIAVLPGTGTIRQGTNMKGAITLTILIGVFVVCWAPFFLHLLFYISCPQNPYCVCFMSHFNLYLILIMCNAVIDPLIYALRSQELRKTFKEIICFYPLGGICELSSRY

Melanocortin receptor 5 [3] = target: T3, Melanocortin receptor 5 (Mus musculus, UniProt P41149); experiment: Effective concentration for maximum agonist response towards mouse melanocortin 5 receptor (MC5R); No activity up to 10^-5 M; type: functional; outline: as §1
T3 sequence (P41149 whole entry): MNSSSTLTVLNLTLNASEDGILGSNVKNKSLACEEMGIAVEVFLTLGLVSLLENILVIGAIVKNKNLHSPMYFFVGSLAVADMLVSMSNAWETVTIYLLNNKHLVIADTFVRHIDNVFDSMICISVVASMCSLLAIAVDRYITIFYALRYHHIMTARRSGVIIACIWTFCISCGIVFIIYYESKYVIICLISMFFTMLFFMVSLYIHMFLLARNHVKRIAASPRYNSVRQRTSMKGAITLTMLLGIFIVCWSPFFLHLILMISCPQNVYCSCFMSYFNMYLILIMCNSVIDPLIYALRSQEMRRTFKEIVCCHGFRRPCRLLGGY

[4] = target: T4, Melanocyte-stimulating hormone receptor (Mus musculus, UniProt Q01727); experiment: Effective concentration for maximum agonist response towards mouse melanocortin 1 receptor (MC1R); No activity up to 10^-5 M; type: functional; outline: as §1
T4 sequence (Q01727 whole entry): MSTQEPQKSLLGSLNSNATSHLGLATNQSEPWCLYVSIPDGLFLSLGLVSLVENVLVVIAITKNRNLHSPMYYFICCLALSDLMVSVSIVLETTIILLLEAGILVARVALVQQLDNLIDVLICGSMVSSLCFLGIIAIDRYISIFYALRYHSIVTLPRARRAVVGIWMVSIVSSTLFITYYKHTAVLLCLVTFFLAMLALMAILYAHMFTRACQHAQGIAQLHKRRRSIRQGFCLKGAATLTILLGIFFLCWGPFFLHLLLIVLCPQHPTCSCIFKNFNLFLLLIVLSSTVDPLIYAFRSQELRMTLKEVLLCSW

Melanocortin receptor 3 [5] = target: T1, Melanocortin receptor 3; experiment: Effective concentration for maximum agonist response towards rat melanocortin 3 receptor (MC3R); No activity up to 10e-5 M; type: functional; outline: as §1
[6] = tested on: melanocyte-stimulating hormone receptor (Rana pipiens); experiment: Maximum agonist response for frog skin melanocortin 1 receptor (MC1R); No activity up to 10^-5M
Melanocortin receptor 5 [7] = target: T3, Melanocortin receptor 5; experiment: Maximum agonist response for mouse melanocortin 5 receptor (MC5R); type: functional; outline: as §1
[8] = target: T4, Melanocyte-stimulating hormone receptor; experiment: Maximal agonist response of mouse melanocortin 1 receptor (MC1R); type: functional; outline: as §1
[9] = tested on: Melanocortin receptor 1 (Rana pipiens); experiment: Inhibition of 1 nM alpha melanocortin stimulating hormone (MSH) from frog skin; antagonist
[10] = tested on: melanocyte-stimulating hormone receptor (Rana pipiens); experiment: Inhibition of 1 nM alpha melanocortin stimulating hormone from frog skin; No activity up to 10^-5 M.
Melanocortin receptor 4 [11] = target: T2, Melanocortin receptor 4; experiment: Effective concentration for maximum agonist response towards mouse melanocortin 4 receptor; type: functional; outline: as §1

T1 sequence (P32244 whole entry): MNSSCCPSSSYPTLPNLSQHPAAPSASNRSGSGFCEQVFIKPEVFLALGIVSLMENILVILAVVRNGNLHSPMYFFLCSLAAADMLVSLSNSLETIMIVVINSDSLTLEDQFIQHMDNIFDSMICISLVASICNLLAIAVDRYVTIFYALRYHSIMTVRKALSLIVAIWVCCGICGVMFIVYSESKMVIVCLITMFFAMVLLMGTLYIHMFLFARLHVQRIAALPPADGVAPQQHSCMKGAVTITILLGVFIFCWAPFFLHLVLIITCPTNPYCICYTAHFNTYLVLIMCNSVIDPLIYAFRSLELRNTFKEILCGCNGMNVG

Structure (SMILES): C[C@@H](O)[C@H](NC(=O)[C@@H]1NC(=O)[C@@H](Cc2c[nH]c3ccccc23)NC(=O)[C@H](CCCNC(=N)N)NC(=O)[C@@H](Cc2ccccc2)NC(=O)[C@@H](Cc2cnc[nH]2)NC(=O)[C@@H](NC(=O)[C@H](N)Cc2ccccc2)CSSC1(C)C)C(N)=O
- EC50 (Melanocortin receptor 3 [1]): 64 nM

Structure (SMILES): C[C@H](O)[C@@H](NC(=O)[C@H]1CSSC[C@H](NC(=O)[C@@H](N)Cc2ccccc2)C(=O)N[C@@H](Cc2c[nH]cn2)C(=O)N2Cc3ccccc3C[C@H]2C(=O)N[C@@H](CCCN=C(N)N)C(=O)N[C@H](Cc2c[nH]c3ccccc23)C(=O)N1)C(N)=O
- EC50 (Melanocortin receptor 4 [2]): Not Active
- EC50 (Melanocortin receptor 5 [3]): Not Active
- EC50 [4]: Not Active
- EC50 (Melanocortin receptor 3 [5]): Not Active
- EC50 [6]: Not Active

Structure (SMILES): C[C@@H](O)[C@H](NC(=O)[C@H]1CSSC(C)(C)[C@H](NC(=O)[C@H](N)Cc2ccccc2)C(=O)N[C@@H](Cc2c[nH]cn2)C(=O)N[C@@H](Cc2ccccc2)C(=O)N[C@@H](CCCN)C(=O)N[C@H](Cc2c[nH]c3ccccc23)C(=O)N1)C(N)=O
- EC50 (Melanocortin receptor 4 [2]): Not Active
- EC50 (Melanocortin receptor 5 [7]): 46 nM
- EC50 [8]: 490 nM
- EC50 (Melanocortin receptor 3 [1]): 59 nM
- IC50 [9]: Antagonist
- EC50 [6]: Not Active

Structure (SMILES): C[C@@H](O)[C@H](NC(=O)[C@H]1NC(=O)[C@H](Cc2c[nH]c3ccccc23)NC(=O)[C@H](CCCN=C(N)N)NC(=O)[C@@H](Cc2ccccc2)NC(=O)[C@H](Cc2c[nH]cn2)NC(=O)[C@@H](NC(=O)[C@H](N)Cc2ccccc2)CSSC1(C)C)C(N)=O
- IC50 [10]: Not Active

Structure (SMILES): C[C@@H](O)[C@H](NC(=O)[C@H]1NC(=O)[C@H](Cc2c[nH]c3ccccc23)NC(=O)[C@H](CCCN=C(N)N)NC(=O)[C@@H](Cc2c[nH]c3ccccc23)NC(=O)[C@H](Cc2ccccc2)NC(=O)[C@@H](NC(=O)[C@H](N)Cc2ccccc2)CSSC1(C)C)C(N)=O
- EC50 [6]: Not Active

Structure (SMILES): C[C@@H](O)[C@H](NC(=O)[C@H]1CCSSC[C@H](NC(=O)[C@@H](N)Cc2ccccc2)C(=O)N[C@@H](Cc2cnc[nH]2)C(=O)N[C@H](Cc2ccccc2)C(=O)N[C@@H](CCCNC(=N)N)C(=O)N[C@H](Cc2c[nH]c3ccccc23)C(=O)N1)C(N)=O
- EC50 (Melanocortin receptor 3 [1]): 75 nM

Structure (SMILES): C[C@@H](O)[C@H](NC(=O)[C@@H]1CSSC[C@H](NC(=O)[C@H](N)Cc2ccccc2)C(=O)N[C@@H](Cc2c[nH]cn2)C(=O)N[C@@H](Cc2cccc3ccccc23)C(=O)N[C@@H](CCCN=C(N)N)C(=O)N[C@H](Cc2c[nH]c3ccccc23)C(=O)N1)C(N)=O
- IC50 [10]: Not Active

Structure (SMILES): C[C@@H](O)[C@H](NC(=O)[C@H]1CSSC[C@H](NC(=O)[C@@H](N)Cc2ccccc2)C(=O)N[C@@H](Cc2c[nH]cn2)C(=O)N[C@H](Cc2ccccc2)C(=O)N[C@@H](CCCN=C(N)N)C(=O)N[C@H](Cc2c[nH]c3ccccc23)C(=O)N1)C(N)=O
- IC50 [10]: Not Active

Structure (SMILES): C[C@@H](O)[C@H](NC(=O)[C@H]1NC(=O)[C@H](Cc2c[nH]c3ccccc23)NC(=O)[C@H](CCCNC(=N)N)NC(=O)[C@@H](Cc2ccccc2)NC(=O)[C@H](Cc2cnc[nH]2)NC(=O)[C@@H](NC(=O)[C@H](N)Cc2ccccc2)CSSC1(C)C)C(N)=O
- EC50 (Melanocortin receptor 4 [11]): 20 nM
- EC50 (Melanocortin receptor 5 [7]): 0.14 nM
- EC50 [8]: 6.9 nM

Structure (SMILES): C[C@@H](O)[C@H](NC(=O)[C@@H]1CSSC[C@H](NC(=O)[C@H](N)Cc2ccccc2)C(=O)N[C@@H](Cc2c[nH]cn2)C(=O)N[C@H](Cc2ccc(Cl)cc2)C(=O)N[C@@H](CCCN=C(N)N)C(=O)N[C@@H](Cc2c[nH]c3ccccc23)C(=O)N1)C(N)=O
- IC50 [10]: Not Active

Structure (SMILES): C[C@H](O)[C@@H](NC(=O)[C@H]1CSSC[C@H](NC(=O)[C@H](N)Cc2ccccc2)C(=O)N[C@@H](Cc2cnc[nH]2)C(=O)N[C@@H](Cc2ccc(Cl)cc2)C(=O)N[C@@H](CCCNC(=N)N)C(=O)N[C@H](Cc2c[nH]c3ccccc23)C(=O)N1)C(N)=O
- EC50 (Melanocortin receptor 4 [11]): 0.67 nM
- EC50 (Melanocortin receptor 5 [7]): 0.11 nM
- EC50 [8]: 0.37 nM
- EC50 (Melanocortin receptor 3 [1]): 7.3 nM

Structure (SMILES): C[C@@H](O)[C@H](NC(=O)[C@@H]1CCCCNC(=O)C[C@H](NC(=O)[C@H](N)Cc2ccccc2)C(=O)N[C@@H](Cc2cnc[nH]2)C(=O)N[C@H](Cc2ccccc2)C(=O)N[C@@H](CCCNC(=N)N)C(=O)N[C@@H](Cc2c[nH]c3ccccc23)C(=O)N1)C(N)=O
- EC50 (Melanocortin receptor 4 [11]): 0.38 nM
- EC50 (Melanocortin receptor 5 [7]): 0.074 nM
- EC50 [8]: 0.047 nM

Structure (SMILES): C[C@@H](O)[C@H](NC(=O)[C@H]1NC(=O)[C@H]([C@@H](C)O)NC(=O)[C@H](CCCN=C(N)N)NC(=O)[C@@H](Cc2ccccc2)NC(=O)[C@H](Cc2ccccc2)NC(=O)[C@@H](NC(=O)[C@H](N)Cc2ccccc2)CSSC1(C)C)C(N)=O
- EC50 [6]: Not Active
- IC50 [10]: Not Active

Structure (SMILES): C[C@@H](O)[C@H](NC(=O)[C@@H]1CSSC[C@H](NC(=O)[C@H](N)Cc2ccccc2)C(=O)N[C@@H](Cc2c[nH]cn2)C(=O)N[C@@H](Cc2ccc(I)cc2)C(=O)N[C@@H](CCCN=C(N)N)C(=O)N[C@H](Cc2c[nH]c3ccccc23)C(=O)N1)C(N)=O
- EC50 [6]: Not Active
- IC50 [10]: Not Active

Structure (SMILES): C[C@@H](O)[C@H](NC(=O)[C@H]1CSSC[C@H](NC(=O)[C@H](N)Cc2ccccc2)C(=O)N[C@@H](Cc2c[nH]cn2)C(=O)N[C@@H](Cc2ccccc2)C(=O)N[C@@H](CCCN=C(N)N)C(=O)N[C@H](Cc2c[nH]c3ccccc23)C(=O)N1)C(N)=O
- EC50 (Melanocortin receptor 4 [11]): 1.4 nM
- EC50 (Melanocortin receptor 5 [7]): 0.12 nM
- EC50 [8]: 1.5 nM
- EC50 (Melanocortin receptor 3 [1]): 3 nM
- IC50 [10]: Not Active

Structure (SMILES): C[C@@H](O)[C@H](NC(=O)[C@H]1NC(=O)[C@H](CO)NC(=O)[C@H](CCCN=C(N)N)NC(=O)[C@@H](Cc2c[nH]c3ccccc23)NC(=O)[C@H](Cc2ccc(O)cc2)NC(=O)[C@@H](NC(=O)[C@H](N)Cc2ccccc2)CSSC1(C)C)C(N)=O
- EC50 [6]: Not Active

Structure (SMILES): C[C@@H](O)[C@H](NC(=O)[C@@H]1CSSC[C@@H](NC(=O)[C@H](N)Cc2ccccc2)C(=O)N[C@@H](Cc2c[nH]cn2)C(=O)N[C@@H](Cc2ccc3ccccc3c2)C(=O)N[C@@H](CCCN=C(N)N)C(=O)N[C@H](Cc2c[nH]c3ccccc23)C(=O)N1)C(N)=O
- EC50 [6]: Not Active
- IC50 [10]: Not Active

Structure (SMILES): C[C@@H](O)[C@H](NC(=O)[C@@H]1CCSSC[C@H](NC(=O)[C@H](N)Cc2ccccc2)C(=O)N[C@@H](Cc2c[nH]cn2)C(=O)N[C@H](Cc2ccccc2)C(=O)N[C@@H](CCCN=C(N)N)C(=O)N[C@@H](Cc2c[nH]c3ccccc23)C(=O)N1)C(N)=O
- IC50 [10]: Not Active

Structure (SMILES): C[C@@H](O)[C@H](NC(=O)[C@H]1CCCCNC(=O)C[C@H](NC(=O)[C@@H](N)Cc2ccccc2)C(=O)N[C@@H](Cc2cnc[nH]2)C(=O)N[C@H](Cc2ccccc2)C(=O)N[C@@H](CCCNC(=N)N)C(=O)N[C@H](Cc2c[nH]c3ccccc23)C(=O)N1)C(N)=O
- EC50 (Melanocortin receptor 3 [1]): 0.23 nM

Structure (SMILES): C[C@@H](O)[C@H](NC(=O)[C@@H]1NC(=O)[C@H](Cc2c[nH]c3ccccc23)NC(=O)[C@H](CCCN=C(N)N)NC(=O)[C@H](Cc2c[nH]c3ccccc23)NC(=O)[C@H](Cc2ccccc2)NC(=O)[C@@H](NC(=O)[C@H](N)Cc2ccccc2)CSSC1(C)C)C(N)=O
- EC50 [6]: Not Active

Structure (SMILES): C[C@@H](O)[C@H](NC(=O)[C@@H]1CCSSC[C@H](NC(=O)[C@H](N)Cc2ccccc2)C(=O)N[C@@H](Cc2cnc[nH]2)C(=O)N[C@H](Cc2ccccc2)C(=O)N[C@@H](CCCNC(=N)N)C(=O)N[C@@H](Cc2c[nH]c3ccccc23)C(=O)N1)C(N)=O
- EC50 (Melanocortin receptor 4 [11]): 51 nM
- EC50 (Melanocortin receptor 5 [7]): 2.2 nM
- EC50 [8]: 5.1 nM

Structure (SMILES): C[C@@H](O)[C@H](NC(=O)[C@H]1CSSC[C@H](NC(=O)[C@H](N)Cc2ccccc2)C(=O)N[C@H](Cc2cnc[nH]2)C(=O)N[C@H](Cc2ccccc2)C(=O)N[C@@H](CCCNC(=N)N)C(=O)N[C@H](Cc2c[nH]c3ccccc23)C(=O)N1)C(N)=O
- EC50 (Melanocortin receptor 4 [11]): 0.2 nM
- EC50 (Melanocortin receptor 5 [7]): 0.1 nM
- EC50 [8]: 0.23 nM
- EC50 (Melanocortin receptor 3 [1]): 0.23 nM
- IC50 [10]: Not Active

Structure (SMILES): C[C@@H](O)[C@H](NC(=O)[C@@H]1CCCCNC(=O)C[C@H](NC(=O)[C@H](N)Cc2ccccc2)C(=O)N[C@@H](Cc2c[nH]cn2)C(=O)N[C@H](Cc2ccccc2)C(=O)N[C@@H](CCCN=C(N)N)C(=O)N[C@@H](Cc2c[nH]c3ccccc23)C(=O)N1)C(N)=O
- IC50 [10]: Not Active

Structure (SMILES): C[C@@H](O)[C@H](NC(=O)[C@H]1NC(=O)[C@H]([C@@H](C)O)NC(=O)[C@H](CCCN=C(N)N)NC(=O)[C@@H](Cc2c[nH]c3ccccc23)NC(=O)[C@H](Cc2ccc(I)cc2)NC(=O)[C@@H](NC(=O)[C@H](N)Cc2ccccc2)CSSC1(C)C)C(N)=O
- EC50 [6]: Not Active

Structure (SMILES): C[C@@H](O)[C@H](NC(=O)[C@@H]1CSSC[C@H](NC(=O)[C@H](N)Cc2ccccc2)C(=O)N[C@@H](Cc2c[nH]cn2)C(=O)N[C@@H](Cc2ccc(F)cc2)C(=O)N[C@@H](CCCN=C(N)N)C(=O)N[C@H](Cc2c[nH]c3ccccc23)C(=O)N1)C(N)=O
- IC50 [10]: Not Active

Structure (SMILES): C[C@@H](O)[C@H](NC(=O)[C@H]1NC(=O)[C@H](Cc2c[nH]c3ccccc23)NC(=O)[C@H](CCCN=C(N)N)NC(=O)[C@@H](Cc2c[nH]c3ccccc23)NC(=O)[C@H](Cc2ccc(O)cc2)NC(=O)[C@@H](NC(=O)[C@H](N)Cc2ccccc2)CSSC1(C)C)C(N)=O
- EC50 [6]: Not Active
